Measurements: ChEMBL document CHEMBL4152188, “Design, synthesis and biological evaluation of C(4) substituted monobactams as antibacterial agents against multidrug-resistant Gram-negative bacteria” (Eur J Med Chem, 2018)
Values after ≈ are worked out from the molar mass of the structure shown.

Columns and labels:
[1] = Elimination half life in human liver microsomes at 0.1 uM pre-incubated with compound followed by NADPH addition and measured after 60 mins by LC-MS/MS analysis; format: ADME, microsome; conditions: read-out: beta t1/2
[2] = Intrinsic clearance in mouse liver microsomes assessed per g protein at 0.1 uM pre-incubated with compound followed by NADPH addition and measured after 60 mins by LC-MS/MS analysis; format: ADME, microsome; conditions: 1 h
Method in brief: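 Liver microsomes, 0.33 mg/mL microsomal protein, with an NADP+-regenerating system. Test article at 0.1 µM, incubated at 37°C. Samples were taken at 0, 7, 17, 30 and 60 min, and parent compound was measured by MS. Half-life, intrinsic clearance (ml/min/g protein) and MF (%) are derived from parent loss.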

Escherichia coli [3] = assay: Antibacterial activity against extended-spectrum beta-lactamase producing Escherichia coli isolate 208687 after 18 hrs by CLSI broth microdilution method; format: functional; conditions: isolate 208687, 18 h
Escherichia coli [4] = assay: Selectivity index, ratio of MIC for against Escherichia coli isolate 210737 to MIC for Escherichia coli isolate 210737 in presence of BPL; format: functional
Escherichia coli [5] = assay: Antibacterial activity against extended-spectrum beta-lactamase producing Escherichia coli isolate 209285 after 18 hrs by CLSI broth microdilution method; format: functional; conditions: isolate 209285, 18 h
Escherichia coli [6] = assay: Selectivity index, ratio of MIC for against extended-spectrum beta-lactamase producing Escherichia coli isolate 209285 to MIC for extended-spectrum beta-lactamase producing Escherichia coli isolate 209285 in presence of BPL; format: functional
Escherichia coli [7] = assay: Antibacterial activity against extended-spectrum beta-lactamase producing Escherichia coli isolate 106342 after 18 hrs by CLSI broth microdilution method; format: functional; conditions: isolate 106342, 18 h
Escherichia coli [8] = assay: Selectivity index, ratio of MIC for against extended-spectrum beta-lactamase producing Escherichia coli isolate 106342 to MIC for extended-spectrum beta-lactamase producing Escherichia coli isolate 106342 in presence of BPL; format: functional
Klebsiella pneumoniae [9] = assay: Antibacterial activity against KPC-2 producing Klebsiella pneumoniae isolate 212423 after 18 hrs by CLSI broth microdilution method; format: functional; conditions: isolate 212423, 18 h
Klebsiella pneumoniae [10] = assay: Antibacterial activity against KPC-2 producing Klebsiella pneumoniae isolate 212423 after 18 hrs in presence of BPL by CLSI broth microdilution method; format: functional; conditions: isolate 212423, 18 h
Method in brief: (§1)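 CLSI broth microdilution against clinical isolates (ESBL E. coli, KPC-2 MDR K. pneumoniae, IMP-4 MDR P. aeruginosa; five per species). Iron limitation: Mueller-Hinton broth supplemented with 16 mg/liter 2,2'-bipyridyl to complex iron and induce iron uptake systems. Read-out: MIC.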

Klebsiella pneumoniae [11] = assay: Antibacterial activity against KPC-2 producing Klebsiella pneumoniae isolate 209632 after 18 hrs by CLSI broth microdilution method; format: functional; conditions: isolate 209632, 18 h
Klebsiella pneumoniae [12] = assay: Antibacterial activity against KPC-2 producing Klebsiella pneumoniae isolate 212229 after 18 hrs by CLSI broth microdilution method; format: functional; conditions: isolate 212229, 18 h
Pseudomonas aeruginosa [13] = assay: Antibacterial activity against IMP-4 producing Pseudomonas aeruginosa isolate 212886 after 18 hrs by CLSI broth microdilution method; format: functional; conditions: isolate 212886, 18 h
Pseudomonas aeruginosa [14] = assay: Antibacterial activity against IMP-4 producing Pseudomonas aeruginosa isolate 212886 after 18 hrs in presence of BPL by CLSI broth microdilution method; format: functional; conditions: isolate 212886, 18 h; method in brief: as §1
Pseudomonas aeruginosa [15] = assay: Antibacterial activity against IMP-4 producing Pseudomonas aeruginosa isolate 208247 after 18 hrs in presence of BPL by CLSI broth microdilution method; format: functional; conditions: isolate 208247, 18 h; method in brief: as §1
Pseudomonas aeruginosa [16] = assay: Antibacterial activity against IMP-4 producing Pseudomonas aeruginosa isolate 209321 after 18 hrs in presence of BPL by CLSI broth microdilution method; format: functional; conditions: isolate 209321, 18 h; method in brief: as §1
Pseudomonas aeruginosa [17] = assay: Antibacterial activity against IMP-4 producing Pseudomonas aeruginosa isolate 207272 after 18 hrs by CLSI broth microdilution method; format: functional; conditions: isolate 207272, 18 h

Row | Structure (SMILES) | half-life at 0.1 µM [1] | CLint [2] | MIC (Escherichia coli [3]) | Selectivity Index (Escherichia coli [4]) | MIC (Escherichia coli [5]) | Selectivity Index (Escherichia coli [6]) | MIC (Escherichia coli [7]) | Selectivity Index (Escherichia coli [8]) | MIC (Klebsiella pneumoniae [9]) | MIC (Klebsiella pneumoniae [10]) | MIC (Klebsiella pneumoniae [11]) | MIC (Klebsiella pneumoniae [12]) | MIC (Pseudomonas aeruginosa [13]) | MIC (Pseudomonas aeruginosa [14]) | MIC (Pseudomonas aeruginosa [15]) | MIC (Pseudomonas aeruginosa [16]) | MIC (Pseudomonas aeruginosa [17])
1 | CC(C)C(O/N=C(\C(=O)N[C@@H]1C(=O)N(S(=O)(=O)O)[C@@H]1Cn1cc(COCc2cc(=O)c(O)cn2O)nn1)c1csc(N)n1)c1cc(=O)c(O)cn1O (stereo partly drawn) | 1.33 h | 27.1 mL/min/g | 16 µg/mL (≈ 20.9 µM) | 2 | 16 µg/mL (≈ 20.9 µM) | 2 | 16 µg/mL (≈ 20.9 µM) | 2 | 2 µg/mL (≈ 2.61 µM) | 0.25 µg/mL | 2 µg/mL (≈ 2.61 µM) | 2 µg/mL (≈ 2.61 µM) | 4 µg/mL (≈ 5.22 µM) | 1 µg/mL | 4 µg/mL | 4 µg/mL | 16 µg/mL (≈ 20.9 µM)
2 | CC(C)C(O/N=C(\C(=O)N[C@@H]1C(=O)N(S(=O)(=O)O)[C@@H]1CCl)c1csc(N)n1)c1cc(=O)c(O)cn1O (stereo partly drawn) | 3.15 h | 29 mL/min/g | 0.5 µg/mL (≈ 0.885 µM) | 4 | 0.5 µg/mL (≈ 0.885 µM) | 1 | 1 µg/mL (≈ 1.77 µM) | 4 | 0.5 µg/mL (≈ 0.885 µM) | 0.5 µg/mL | 4 µg/mL (≈ 7.08 µM) | 0.5 µg/mL (≈ 0.885 µM) | 8 µg/mL (≈ 14.2 µM) | 8 µg/mL | 8 µg/mL | 8 µg/mL | 8 µg/mL (≈ 14.2 µM)
3 | CC(C)C(O/N=C(\C(=O)N[C@@H]1C(=O)N(S(=O)(=O)O)C12CCCC2)c1csc(N)n1)c1cc(=O)c(O)cn1O (stereo partly drawn) | 4.52 h | 5.59 mL/min/g | 0.5 µg/mL (≈ 0.876 µM) | 8 | 0.5 µg/mL (≈ 0.876 µM) | 1 | 0.5 µg/mL (≈ 0.876 µM) | 2 | 2 µg/mL (≈ 3.51 µM) | 0.5 µg/mL | 2 µg/mL (≈ 3.51 µM) | 1 µg/mL (≈ 1.75 µM) | 16 µg/mL (≈ 28 µM) | 8 µg/mL | 8 µg/mL | 8 µg/mL | 16 µg/mL (≈ 28 µM)
4 | CC(C)C(O/N=C(\C(=O)N[C@@H]1C(=O)N(S(=O)(=O)O)[C@@H]1COC(N)=O)c1csc(N)n1)c1cc(=O)c(O)cn1O (stereo partly drawn) | 2.93 h | 3.41 mL/min/g | 0.5 µg/mL (≈ 0.848 µM) | 1 | 0.5 µg/mL (≈ 0.848 µM) | 4 | 0.5 µg/mL (≈ 0.848 µM) | 2 | 1 µg/mL (≈ 1.7 µM) | 0.5 µg/mL | 8 µg/mL (≈ 13.6 µM) | 1 µg/mL (≈ 1.7 µM) | 4 µg/mL (≈ 6.78 µM) | 4 µg/mL | 4 µg/mL | 4 µg/mL | 8 µg/mL (≈ 13.6 µM)
